Experimental data: publication PMC11268778 (International Journal of Nanomedicine, 2024)

What was measured:
[1] = Encapsulation; format: physicochemical; settings: estimated from FITC signals of supernatants of broken minus un-broken NPs
Method in brief: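 PLGA (5 mg/mL in acetonitrile) containing FITC-labelled peptide was injected at 2 mL/min into 0.1% PVA and stirred 48 h. Particles were washed three times (15,000 rpm, 10 min) and freeze-dried. 1 mg NPs was disrupted in 50% DMSO/0.5% SDS/0.1 M NaOH for 1 h. FITC was read at 488/520 nm against a free-peptide calibration line. Surface-adsorbed fraction = broken minus unbroken supernatant signal. Triplicate.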

[2] = In vitro release from PLGA-NPs; format: physicochemical; settings: 1 mg NPs in 1.5 mL PBS pH 7.2, 37 °C, FITC fluorescence, triplicate

peptide adsorbed on the external surface of NPs [1]	peptide released from PLGA-NPs at 0.5 h [2] [%]	Substance
~ 63%		βAla-G-βAla-QL-PEG-AAFAARA [Ctrl PEG]
	100	βAla-G-βAla-QL-PEG-AAFAARAV [Ctrl PEG-Val]
